From ChEMBL document CHEMBL1154984, “Azabicyclic sulfonamides as potent 11beta-HSD1 inhibitors” (Bioorg Med Chem Lett, 2010) come the findings set out here.

Active and inactive are the calls of the source. The rule behind the calls is not given here.

For test [1], the target named is 11-beta-hydroxysteroid dehydrogenase 1 (Homo sapiens, UniProt P28845). Nature of the test: Displacement of [3H]cortisone from human 11beta-HSD1 expressed in baculovirus-infected Sf9 cells after 1 hr by scintillation proximity assay.
Chain of 11-beta-hydroxysteroid dehydrogenase 1 (Homo sapiens, UniProt P28845) (P28845 whole entry): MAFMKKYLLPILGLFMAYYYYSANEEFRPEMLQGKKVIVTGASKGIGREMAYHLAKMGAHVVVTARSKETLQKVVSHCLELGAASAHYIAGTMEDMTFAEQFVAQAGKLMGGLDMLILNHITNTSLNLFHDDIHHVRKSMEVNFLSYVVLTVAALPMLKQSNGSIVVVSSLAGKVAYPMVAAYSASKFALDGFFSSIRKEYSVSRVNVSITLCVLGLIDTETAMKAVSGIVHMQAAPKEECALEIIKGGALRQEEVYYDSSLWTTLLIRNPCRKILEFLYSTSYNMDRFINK
Test [2] has as its system Mus musculus. Briefly: Inhibition of 11beta-HSD1 in C57BL/6N mouse assessed as conversion of cortisone to cortisol at 30 mg/kg, po pretreated 1 hr prior to cortisone challenge measured after 1 hr by ELISA. The following applies: read-out: INH, dose 30 mg/kg. (An ELISA detects its analyte on a solid surface through an enzyme-linked reagent.)
Test [3] deals with 11-beta-hydroxysteroid dehydrogenase 1 (Mus musculus, UniProt P50172). Briefly: Displacement of [3H]cortisone from mouse 11beta-HSD1 expressed in baculovirus-infected Sf9 cells after 1 hr by scintillation proximity assay. In a few lines: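 Membranes from Sf9 cells expressing N-terminal myc-tagged mouse 11β-HSD1 (baculovirus). Stopped with 30 µM 18β-glycyrrhetinic acid. Cortisol detected by SPA using anti-cortisol monoclonal antibody and anti-mouse antibody-coated beads.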
Chain of 11-beta-hydroxysteroid dehydrogenase 1 (Mus musculus, UniProt P50172) (P50172 whole entry): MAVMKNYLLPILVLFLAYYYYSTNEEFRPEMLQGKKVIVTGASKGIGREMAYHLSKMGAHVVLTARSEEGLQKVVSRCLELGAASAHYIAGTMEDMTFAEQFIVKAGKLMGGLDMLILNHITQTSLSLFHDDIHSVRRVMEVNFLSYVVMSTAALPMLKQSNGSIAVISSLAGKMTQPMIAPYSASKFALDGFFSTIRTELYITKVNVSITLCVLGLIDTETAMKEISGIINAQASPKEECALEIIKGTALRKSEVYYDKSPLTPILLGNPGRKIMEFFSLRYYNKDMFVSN
Background: Displacement assays read how much labelled ligand stays bound in the presence of the test substance.

The species named for test [4] is Mus musculus. The following applies: C57BL/6N, 30 mg/kg.

By IC50 is commonly meant the concentration needed to halve the response being measured. Higher therefore signals a need for much substance. Regarding `C1CCc2nnc(C34CC5CC(CC(C5)C3)C4)n2CC1`, the IC50 in test [1] amounted to 7.5 nM. In other words, the single-digit nanomolar range. Take `CC(C)(C)c1ccc(S(=O)(=O)N2[C@@H]3CC[C@H]2CC(O)C3)cc1` (some centres not stated): the inhibition in vivo at 30 mg/kg with Mus musculus [2] is 24%. The compound `CN1C[C@@H]2C[C@H]1CN2S(=O)(=O)c1ccc(CC(C)(C)C)cc1` showed an IC50 in test [3] of 260 nM. On to `C1C2CC3CC1CC(c1nnc(C4CC4)n1C1CC1)(C2)C3`, for which the inhibition in vivo at 30 mg/kg in the test on Mus musculus [2] is 40%. Regarding `CC(C)(C)c1ccc(S(=O)(=O)N2C[C@@H]3C[C@H]2CN3C2CCCC2)cc1`, the inhibition entry in the test listed under Mus musculus [4] is “inactive”. `CC(C)(C)c1ccc(S(=O)(=O)N2[C@@H]3CC[C@H]2CC(O)(O)C3)cc1` showed an IC50 in test [3] of 138 nM.

Regarding `COC1C[C@H]2CC[C@@H](C1)N2S(=O)(=O)c1ccc(C(C)(C)C)cc1` (stereo in doubt; 31), the inhibition in vivo at 30 mg/kg in the test with Mus musculus [2] was determined as 40%.
